BindingDB's records for doi:10.1021/jm00165a017 (Abbott Laboratories, 1990)

Molecular target: T1, Polyunsaturated fatty acid 5-lipoxygenase (Rattus norvegicus, UniProt P12527)
T1 sequence (P12527 whole entry): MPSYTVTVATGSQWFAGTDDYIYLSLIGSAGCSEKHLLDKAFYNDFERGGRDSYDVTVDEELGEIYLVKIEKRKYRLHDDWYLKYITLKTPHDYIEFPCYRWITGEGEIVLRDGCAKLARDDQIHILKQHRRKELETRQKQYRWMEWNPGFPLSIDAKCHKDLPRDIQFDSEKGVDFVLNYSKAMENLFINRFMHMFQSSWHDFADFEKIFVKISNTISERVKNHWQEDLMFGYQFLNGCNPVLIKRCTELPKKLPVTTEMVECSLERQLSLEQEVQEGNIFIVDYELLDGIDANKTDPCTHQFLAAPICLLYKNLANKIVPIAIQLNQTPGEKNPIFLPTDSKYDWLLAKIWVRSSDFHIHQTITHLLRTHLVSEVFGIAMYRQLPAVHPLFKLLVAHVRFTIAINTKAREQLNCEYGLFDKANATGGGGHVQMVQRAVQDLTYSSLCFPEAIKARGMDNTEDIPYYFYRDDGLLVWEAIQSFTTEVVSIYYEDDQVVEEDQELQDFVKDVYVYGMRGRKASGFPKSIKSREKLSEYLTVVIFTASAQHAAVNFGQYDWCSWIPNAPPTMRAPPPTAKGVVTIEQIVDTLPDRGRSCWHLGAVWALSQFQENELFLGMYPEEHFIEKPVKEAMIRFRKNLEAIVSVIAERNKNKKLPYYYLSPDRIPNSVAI
Test: In vitro inhibitory activity against 5-lipoxygenase in rat basophilic leukemia cells(RBL-1)
How it was run: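 Enzyme source: sonicated lysate of trypsin-harvested adherent RBL-1 cells (3.0 × 10^7 cells/mL in 10 mM BES, 10 mM PIPES, 1 mM EDTA, pH 6.8), 20000g 20-min supernatant. Compounds in DMSO preincubated with enzyme 20 min at 37 °C in buffer with 0.7 mM CaCl2, 100 mM NaCl. Radiolabelled 5-HETE counted after chromatography, corrected via [3H]5-HETE recovery.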

IC50: 1500 nM
Structure (SMILES): CC(C)Cc1ccc(C(Cc2ccccc2)C(=O)N(C)O)cc1 (stereo unspecified)
